# Measurements published in ChEMBL document CHEMBL4118192, “BET bromodomain ligands: Probing the WPF shelf to improve BRD4 bromodomain affinity and metabolic stability” (Bioorg Med Chem, 2018).
# What was measured:
# [1] = Apparent half life in human liver microsomes at 3 uM; assay type: ADME, microsome; settings: read-out: t1/2(app)
# [2] = test system: NCI-H23; test: Growth inhibition of human NCI-H23 cells after 48 hrs by sulforhodamine B assay; assay type: functional; settings: NCI-H23, 48 h
# Outline: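 NCI-60 panel follow-up: five concentrations from 10 nM to 100 μM, 48 h exposure. Growth read by sulforhodamine B protein staining. GI50 derived from the concentration-response, with the concentration for total growth inhibition (TGI) also recorded when below 100 μM.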
# [3] = test system: RXF 393; test: Growth inhibition of human RXF393 cells at 10 uM after 48 hrs by sulforhodamine B assay relative to control; assay type: functional; settings: RXF 393, 48 h, read-out: GI
# Outline: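 NCI-60 human cancer cell line screen, single-dose pass: cells exposed to 10 μM for 48 h. Cellular protein content read out by sulforhodamine B staining, and growth inhibition expressed relative to untreated control.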
SMILES,half-life at 3 µM [1],GI50 [2],inhibition of growth at 10 µM [3]
Cc1noc(C)c1-c1cc(O)cc(C(O)c2ccccc2)c1 (stereo not drawn),39.8 min,–,–
COc1ccccc1S(=O)(=O)Nc1ccc2c(c1)CN(C)C(=O)N2,–,8.5 µM,26.7%
